Screens deposited in PubChem by several laboratories.
HNF4A DNA FP: change in binding of human HNF4 alpha to DNA; P41235; HNF4a-FITC DNA binding, fluorescence polarization, 1 h; activity change, % at 10 µM; 360,000 compounds, 0.3% hits; AID 1224865; in the data active means activity change above about 30%, passing the limit was not always enough
TPT1 inh: blocks Candida albicans tRNA 2'-phosphotransferase | 300,000 compounds, 0.81% hits | inhibition, % at 5 µM | AID 1962 | recombinant caTPT1, FP RNA substrate dephosphorylation;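 active means inhibition above the mean of all tested compounds plus 3 SD, set per screening campaign, cut at about 24% in these data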;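 further: plate controls were DMSO alone for no effect and ferristatin control at 100 nM for full effect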
Rpn11 inh: Rpn11 (human) deubiquitinase inhibition; 360,000 compounds, 0.59% hits; human 26S proteasome, Ub4-pepOG fluorescence polarization; 20S core pre-blocked with epoxomicin; AID 588493; calls only at 20 µM;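 active means inhibition at 20 µM, scaled to each plate's controls, above about 33%, limit read from the data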
Target sequence (O00487 whole entry, looked up): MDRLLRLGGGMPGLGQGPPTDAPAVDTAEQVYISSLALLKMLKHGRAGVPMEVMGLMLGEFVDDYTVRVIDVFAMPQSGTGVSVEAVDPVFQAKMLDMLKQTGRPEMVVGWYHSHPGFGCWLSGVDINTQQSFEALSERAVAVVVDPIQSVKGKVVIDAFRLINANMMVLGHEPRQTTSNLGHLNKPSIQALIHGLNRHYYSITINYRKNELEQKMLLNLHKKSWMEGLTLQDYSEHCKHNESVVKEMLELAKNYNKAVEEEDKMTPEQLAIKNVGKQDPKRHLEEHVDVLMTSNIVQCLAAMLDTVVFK
CRFR2-BP antag: antagonists of CRF-binding protein/CRF-R2 receptor complex | HEK293 CRF-R2/CRF-BP, CRF-induced calcium fluorescence | inhibition, % at 11.8 µM | 350,000 compounds, 0.59% hits;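 active means inhibition of the ligand-induced calcium signal above about 50% at the single tested concentration, limit read from the data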
CRFBP-R2 agonist: CRF-BP/CRF-R2 complex agonism. 350,000 compounds, 0.46% hits. HEK293 CRF-R2/CRF-BP, calcium dye fluorescence (FLIPR); percent of saturating CRF peptide response. activation, % at 13.2 µM;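 active means activation of at least 50%, plus an integration ratio under a set limit after plate pattern correction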;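 further: plate controls were neutral control wells without compound for no effect and CRF at EC100 for full effect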
CSN inh: inhibitors of human CSN-mediated cullin deneddylation | Purified CSN, SCF-Nedd8-OG deneddylation, fluorescence polarization | inhibition, % at 12.5 µM | 360,000 compounds, 0.38% hits | AID 651999;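 active means pattern-corrected inhibition above about 35%, with an unprinted fluorescence ratio check between 0.5 and 1.5, limit read from the data, passing the limit was not always enough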;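 further: 0% = enzyme with substrate and 100% = substrate without enzyme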
Target sequence (Q92905 whole entry, looked up, one chain of several): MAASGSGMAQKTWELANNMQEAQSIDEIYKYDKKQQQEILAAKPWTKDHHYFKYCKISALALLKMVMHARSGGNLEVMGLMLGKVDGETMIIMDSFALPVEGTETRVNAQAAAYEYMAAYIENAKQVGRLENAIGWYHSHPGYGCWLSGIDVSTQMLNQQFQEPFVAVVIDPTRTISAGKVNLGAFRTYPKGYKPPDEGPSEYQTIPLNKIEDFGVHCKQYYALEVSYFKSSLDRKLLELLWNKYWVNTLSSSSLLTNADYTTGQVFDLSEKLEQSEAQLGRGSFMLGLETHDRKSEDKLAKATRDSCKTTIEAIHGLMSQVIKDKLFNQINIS
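Material: human Csn5 produced in HEK293T cells; Input: enzyme 0.24 nM; Reagent: SCFSkp2-Nedd8OG substrate at 10 nM final; Dosing: 12.5 µM compound; Incubation: 90 min reaction at room temperature; Detection: fluorescence polarization of the substrate; Evaluation: % inhibition of substrate cleavage by Csn5; Control set: substrate-only high control, full reaction low control.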
Rpn11 inh conf: Rpn11 inhibition confirmation, single concentration; shares compounds with Rpn11 inh; purified human 26S proteasome, Ub4-pepOG fluorescence polarization; proteasome pretreated with epoxomicin; inhibition, % at 20 µM; 1,900 compounds, 29% hits
MMP-2 inh: blocks human MMP-2, flagging nonselective RPN11 hits; shares compounds with Rpn11 inh; recombinant MMP-2, FRET peptide cleavage fluorescence; inhibition, % at 20 µM; 1,900 compounds, 4% hits; AID 602330;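 further: human MMP-2 activated beforehand with APMA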
Thrombin inh: thrombin (bovine) inhibition counter-screen | 1,900 compounds, 13% hits | inhibition, % at 20 µM | AID 602333 | shares compounds with Rpn11 inh | bovine thrombin cleavage of Ub4-pepOG, fluorescence polarization;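 active means mean inhibition at least 40% at 20 µM, or signal 3 deviations below plate average, so some actives read negative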;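 further: plate controls were thrombin with DMSO for no effect and buffer wells lacking thrombin for full effect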
Active calls of the source: *. Compounds with a hit are over-represented: about 2.3% of the library has one in this group of screens. Unless noted, no stated cut-off is given here; in the data, active means inhibition above about 40%; inactive means the rest.

Screening C#CCOCCOCCOCCNc1nc(N2CCN(C(=O)CCCCCCCCCCNC(=O)[C@H](CCCCN)n3cc(C[C@@H](C)CC)nn3)CC2)nc(N2CCN(C(=O)CCCCCCCCCCNC(=O)[C@H](CCCCN)n3cc(C[C@@H](C)CC)nn3)CC2)n1 returned HNF4A DNA FP 187.2, TPT1 inh -0.6, Rpn11 inh active, CRFR2-BP antag -141.8, CRFBP-R2 agonist 91.5*, CSN inh 106.1*, Rpn11 inh conf 44.6*, MMP-2 inh -56.3 and Thrombin inh 29.0.
For COc1cc2c(cc1OC)C(C)N(CC(=O)Nc1ccc(S(=O)(=O)N3CCCC3)cc1)CC2 (stereo unspecified) the results were HNF4A DNA FP 5.7, TPT1 inh 4.3, Rpn11 inh active, CRFR2-BP antag -1.7, CRFBP-R2 agonist -0.7, CSN inh 6.4, Rpn11 inh conf -8.2, MMP-2 inh -20.1 and Thrombin inh -8.8.
CC12CCC(C/C1=N/O)C2(C)CBr (stereo unspecified) was read as HNF4A DNA FP -7.7, TPT1 inh -5.8, Rpn11 inh active, CRFR2-BP antag 6.2, CRFBP-R2 agonist 0.0, CSN inh 3.5, Rpn11 inh conf -14.1, MMP-2 inh -50.7 and Thrombin inh -17.3.
`COc1ccccc1NC(=O)CSc1ccc(-c2ccc(-n3cccn3)cc2)nn1` gave HNF4A DNA FP 3.2, TPT1 inh -3.0, Rpn11 inh active, CRFR2-BP antag 11.1, CRFBP-R2 agonist -0.9, CSN inh 4.4, Rpn11 inh conf 117.0*, MMP-2 inh -13.3 and Thrombin inh 2.9.
Screening Cc1ccc(-c2nc3cc(Br)cnc3nc2-c2ccc(C)cc2)cc1 returned HNF4A DNA FP -2.0, TPT1 inh 0.0, Rpn11 inh inactive, CRFR2-BP antag 9.0, CRFBP-R2 agonist -0.5 and CSN inh -1.5.
CCCCCCCCCCSc1n[nH]c(NC(C)=O)n1 was read as HNF4A DNA FP 2.6, TPT1 inh 2.0, Rpn11 inh inactive, CRFR2-BP antag -12.0, CRFBP-R2 agonist -0.8 and CSN inh -0.2.
Screening Cc1nc2ccc(NC(=O)c3ccc(Cl)c(S(=O)(=O)N(C)c4ccccc4)c3)cc2s1 returned HNF4A DNA FP 3.7, TPT1 inh -0.2, Rpn11 inh active, CRFR2-BP antag -26.2, CRFBP-R2 agonist 28.9, CSN inh 5.3, Rpn11 inh conf 60.7*, MMP-2 inh -15.2 and Thrombin inh 52.4*.
For COC(=O)c1ccc(CSc2ncnc3c2sc2nc(N4CCOCC4)c4c(c23)CCCC4)o1 the results were HNF4A DNA FP 9.0, TPT1 inh -0.5, Rpn11 inh active, CRFR2-BP antag 20.0, CRFBP-R2 agonist 0.6, CSN inh 15.8, Rpn11 inh conf 23.7, MMP-2 inh 18.6 and Thrombin inh -2.9.
Cc1ccc([C@@H]2CC=C(C(=O)O)[C@H](c3ccccc3)N2S(=O)(=O)c2ccc(C)cc2)cc1 was read as HNF4A DNA FP 1.3, TPT1 inh -2.0, Rpn11 inh inactive, CRFR2-BP antag 5.3, CRFBP-R2 agonist -0.2 and CSN inh 0.9.
`CCC(=O)N1Cc2cc(C(=O)NCCOC)nc(-c3cccc(-c4ccc(C#N)cc4)c3)c2[C@H]1CCO` gave HNF4A DNA FP 6.6 and CSN inh -7.7.
Cc1nc(SC(C(=O)c2ccccc2)c2ccccc2)n[nH]1 (stereo unspecified) was read as HNF4A DNA FP -0.3, TPT1 inh -2.2, Rpn11 inh inactive, CRFR2-BP antag 3.8, CRFBP-R2 agonist -0.6 and CSN inh 2.6.
N/C(=N\c1nc2c(c(=O)[nH]1)CCC2)Nc1cccc2ccccc12 was read as HNF4A DNA FP 5.0, TPT1 inh 2.7, Rpn11 inh active, CRFR2-BP antag -9.7, CRFBP-R2 agonist -0.1, CSN inh 15.5, Rpn11 inh conf 47.3*, MMP-2 inh -5.9 and Thrombin inh 6.1.
Screening O=S(=O)(c1ccc(Cl)cc1)N1CCc2ccccc21 returned HNF4A DNA FP 93.5*, TPT1 inh -0.5, Rpn11 inh active, CRFR2-BP antag 16.4, CRFBP-R2 agonist -1.5, CSN inh 54.1*, Rpn11 inh conf 147.3*, MMP-2 inh -44.8 and Thrombin inh 131.6*.
CSc1nc2nccc(-c3ccc(Cl)cc3)n2n1 was read as HNF4A DNA FP -6.5, TPT1 inh 3.3, Rpn11 inh active, CRFR2-BP antag -8.0, CRFBP-R2 agonist -1.6, CSN inh 12.3, Rpn11 inh conf 36.1, MMP-2 inh 65.6* and Thrombin inh -9.7.
For CC(=O)Nc1ccccc1C(=O)C(=O)O the results were HNF4A DNA FP 0.8, TPT1 inh -2.2, Rpn11 inh inactive, CRFR2-BP antag 14.9, CRFBP-R2 agonist 4.1 and CSN inh 0.2.
Screening O=C(O)CSc1cc(C(=O)c2cc(F)ccc2O)cn2c(=O)c3c(-c4ccccc4)csc3nc12 returned HNF4A DNA FP 13.0, TPT1 inh 10.5, Rpn11 inh active, CRFR2-BP antag 1.9, CRFBP-R2 agonist 1.6, CSN inh 6.7, Rpn11 inh conf 15.1, MMP-2 inh 44.0* and Thrombin inh 22.0.
For C#CCOCCOCCOCCNc1nc(N2CCN(C(=O)[C@H](Cc3cc4ccccc4[nH]3)n3cc([C@@H](N)CC(C)C)nn3)CC2)nc(N2CCN(C(=O)[C@H](Cc3cc4ccccc4[nH]3)n3cc([C@@H](N)CC(C)C)nn3)CC2)n1 the results were HNF4A DNA FP 24.6, TPT1 inh 0.3, Rpn11 inh active, CRFR2-BP antag 18.1, CRFBP-R2 agonist -0.2, CSN inh 50.0*, Rpn11 inh conf 33.1, MMP-2 inh 1.4 and Thrombin inh -4.7.
COc1ccc2cc(/C=C3\SC(=S)NC3=O)c(N3CCOCC3)nc2c1 was read as HNF4A DNA FP 24.0, TPT1 inh 10.9, Rpn11 inh active, CRFR2-BP antag 22.0, CRFBP-R2 agonist 4.3, CSN inh 20.9, Rpn11 inh conf 48.2*, MMP-2 inh 24.6 and Thrombin inh active.
`Cc1ccc(NC(=O)CSc2ncnc3ccccc23)cc1S(=O)(=O)N1CCCCCC1` gave HNF4A DNA FP 1.6, TPT1 inh 3.2, Rpn11 inh active, CRFR2-BP antag 9.1, CRFBP-R2 agonist 1.4, CSN inh -0.4, Rpn11 inh conf 21.7, MMP-2 inh 50.0* and Thrombin inh -13.5.
